Source: ChEMBL document CHEMBL4316638, “Bioactive Meroterpenoids and Isocoumarins from the Mangrove-Derived Fungus Penicillium sp. TGM112” (J Nat Prod, 2019)
In brackets after ≈: the same amount, converted by molar mass. Activity calls are given as the source filed them. The rule behind the calls is not given here.

Tests used:
[1] = test system: Staphylococcus aureus; assay: Antibacterial activity against methicillin-resistant Staphylococcus aureus ATCC 33591 by microplate assay; type: functional, organism-based
Procedure, shortened: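 MRSA (ATCC 33591) was one strain in a panel of six pathogenic bacteria: four general and two marine Vibrio. Assayed by the microplate method, with ciprofloxacin as positive control.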

[2] = test system: Caenorhabditis elegans; assay: Insecticidal activity against Caenorhabditis elegans measured at 12 […]; type: functional, organism-based
Procedure, shortened: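 L1 C. elegans (30−40 worms/well) in S medium with E. coli OP50 and chloramphenicol, exposed to compound at 40, 20, 10, 5, 1 and 0 μg/mL diluted in filter-sterilized M-9; 3 replicates per treatment. Plates sealed, kept at 24 °C for 60 h in the dark; dead larvae counted at 12, 24, 36, 48, 60. M-9 negative control, levamisole 1 mg/mL positive control.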

[3] = test system: Escherichia coli; assay: Antibacterial activity against Escherichia coli ATCC 25922 by microplate assay; type: functional, organism-based
[4] = test system: Helicoverpa armigera; assay: Insecticidal activity against Helicoverpa armigera hubner measured every other day for 8 days starting from 2 days post dosing; type: functional, organism-based
Procedure, shortened: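 Neonate H. armigera larvae fed artificial diet dosed with serial dilutions of compound (1 mg/mL in DMSO) at 200, 100, 50, 25 and 12.5 μL/well in six-well plates; three groups of three larvae, 3 replicates per treatment. Held at 25 ± 1 °C, 80% relative humidity. Dead larvae counted on days 2, 4, 6, 8. DMSO negative, azadirachtin positive, plain diet blank controls.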

[5] = test system: Vibrio parahaemolyticus; assay: Antibacterial activity against Vibrio parahaemolyticus ATCC 17802 by microplate assay; type: functional, organism-based
[6] = test system: HepG2; assay: Cytotoxicity against human HepG2 cells measured after 7 days by MTT assay; type: functional, cell-based
[7] = test system: Staphylococcus aureus; assay: Antibacterial activity against Staphylococcus aureus ATCC 25923 by microplate assay; type: functional, organism-based
[8] = test system: RAW264.7; assay: Inhibition of LPS-induced nitric oxide production in mouse RAW264.7 cells preincubated for 30 mins followed by LPS-stimulation and measured after 24 hrs by Griess assay; type: functional, cell-based
Procedure, shortened: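 RAW264.7 macrophages seeded at 50 000 cells/well and grown 24 h, then exposed to compound for 30 min at 37 °C before LPS (100 ng/mL) co-incubation for 24 h. Nitrite in supernatant measured by Griess reagent (10 min mixing), absorbance 540 nm. Compounds from 10 mM DMSO stocks; final DMSO ≤0.1%. Dexamethasone positive control. Triplicate runs; IC50 calculated.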

[9] = test system: A549; assay: Cytotoxicity against human A549 cells measured after 7 days by MTT assay; type: functional, cell-based
[10] = test system: Bacillus cereus; assay: Antibacterial activity against Bacillus cereus ATCC 11778 by microplate assay; type: functional, organism-based
[11] = test system: HeLa; assay: Cytotoxicity against human HeLa cells measured after 7 days by MTT assay; type: functional, cell-based
[12] = test system: Vibrio alginolyticus; assay: Antibacterial activity against Vibrio alginolyticus ATCC 17749 by microplate assay; type: functional, organism-based; conditions: NBRC 15630 = ATCC 17749

| Compound | Activity [1] | EC50 [2] [µg/mL] | Activity [3] | IC50 [4] [µg/mL] | Activity [5] | Activity [6] | Activity [7] | inhibition [8] | Activity [9] | Activity [10] | Activity [11] | Activity [12] |
| --- | --- | --- | --- | --- | --- | --- | --- | --- | --- | --- | --- | --- |
| C=C1[C@@]23C(=O)O[C@H](C)[C@]24O[C@@]2(C(=C)[C@]5(C=CC(=O)OC5(C)C)C[C@@H](O)[C@]32C)[C@H](O)[C@@]1(C)OC4=O | inactive | 9.9 (≈ 21 µM) | inactive | 200 (≈ 423 µM) | inactive | inactive | inactive | inactive | inactive | inactive | inactive | inactive |
| C=C1[C@]2(CCC(=O)OC2(C)C)C[C@@H](OC(=O)/C(C)=C\C)[C@]2(C)[C@]34C(=O)O[C@H](C)[C@]35O[C@]12[C@H](OC(C)=O)[C@@](C)(OC5=O)C4=O | inactive | 9.4 (≈ 15.7 µM) | inactive | 200 (≈ 333 µM) | inactive | inactive | inactive | inactive | inactive | inactive | inactive | inactive |
